# Screening data: PubChem BioAssay, several laboratories
# This is one part of a sample in which hits are shown more often than they occur.
# DTT redox prof = compounds producing H2O2 with reducing agent – biochemical, NIH compound library profiling, artefact control for MLSCN library redox annotation, primary screen; DTT-dependent redox cycling H2O2, phenol red/HRP absorbance; 100% = 100 µM peroxide control, 0% = buffer; activation, % at 10 µM; AID 878; hit rate 0.03% among 200,000;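 active = activation of at least 50% relative to the plate's high and low controls in the primary single-dose screen; inactive = activation below 50%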;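 note: compound incubated with DTT at 0.8 mM final as the reducing agent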
# T cruzi inh = blocks replication of Trypanosoma cruzi; T. cruzi beta-gal in NIH3T3, luminescence, 90 h; hit rate 1.4% among 300,000; inhibition, % (no concentration beside the values);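 active = mean inhibition across valid replicates above about 55%, limit read from the data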;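 note: signal also drops with host cell toxicity which is not excluded here; higher percent means less beta-gal luminescence so fewer parasites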
#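 Incubation – ≥90 h infection period, 3 h prior cell attachment · System – NIH/3T3 fibroblasts plus reporter T. cruzi · Doses – compound pinned at 50 nL/well, DMSO · Read-out basis – percent inhibition of parasite-derived β-gal signal · Signal – luminescent β-galactosidase signal after 60 min lysis · Also added – 5000 T. cruzi trypomastigotes/well · Medium – Low-serum DMEM with 2% FBS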
# L major viab = reduces viability of Leishmania major promastigotes | inhibition, % at 10 µM | resazurin fluorescence viability | hit rate 9% among 200,000; in the data active = inhibition above about 50%;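 note: promastigotes grown with compound for 44 hours at 28 °C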
# MPTP block = permeability transition pore inhibition; isolated mouse mitochondria, Ca2+ swelling absorbance, 30 min; inhibition, % at 10 µM; hit rate 1.4% among 360,000; AID 602449;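 active = inhibition of 50% or more, scaled per plate between neutral and stimulator controls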
# Hep lipid drop = modulators of hepatic lipid droplet formation; AML12 mouse hepatocytes, oleate lipid droplets, BODIPY imaging; inhibition, % at 6.5 µM; hit rate 0.4% among 240,000; AID 1656;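 active = lipid droplet intensity inhibited by at least 50%, with more than 500 cells counted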
#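 Assay system: AML12 mouse liver cells | Compound dosing: One dose, 6.5 µM compound | Read-out basis: Droplet intensity reduction, % inhibition | Measured by: Fluorescence imaging, 20x objective, two fields per well | Schedule: Overnight treatment with compound plus oleate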
# Numbers stand for hits; - = inactive; . = no result shown.
SMILES,DTT redox prof,T cruzi inh,L major viab,MPTP block,Hep lipid drop
Cn1ncc2c(=O)[nH]cnc21,-,-,-,-,-
COCCn1nnnc1CN(CCc1ccc(OC)c(OC)c1)Cc1cc2ccc(C)cc2[nH]c1=O,-,-,97.3,-,.
O=C(NCc1ccccc1Cl)C(=O)c1cn(CC(=O)N2CCOCC2)c2ccccc12,.,-,.,-,-
Cc1cccc(N2CCN(CCNC(=O)c3cc4c(s3)CS(=O)(=O)C4)CC2)c1C,-,-,99,-,-
O=[N+]([O-])c1ccc(CN2CCN(c3nc4ccccc4s3)CC2)cc1,.,-,.,-,-
CC1CN(C(=O)COc2ccc3ccccc3c2)CC(C)O1 (stereo unspecified),.,.,.,-,.
CC(C)C(C(=O)NCc1ccco1)N(C(=O)CNS(=O)(=O)c1ccc(Cl)cc1)C1CCCC1 (stereo unspecified),-,-,89,-,-
CCOC(=O)c1sc(Nc2nc3c(OC)cccc3s2)cc1C,-,-,69.0,-,-
CC(=O)C1=C(C)NC(SCC(=O)c2ccc(Cl)cc2)=C(C#N)C1c1ccco1 (stereo unspecified),-,-,83.4,-,.
COc1ccc(NC(=O)Nc2cc3oc4ccccc4c3cc2OC)cc1,-,-,-,-,.
C=CCN(C(=O)CNS(=O)(=O)c1ccccc1)C(C(=O)NCCOC)c1cccnc1 (stereo unspecified),.,-,.,-,-
Cc1cc(C(=O)N2CCCC(N3CCN(c4ccccc4C)CC3)C2)n(C)n1 (stereo unspecified),.,58.6,.,-,-
CC(=O)Nc1ccccc1OCC(=O)NCC(F)(F)F,-,-,-,-,-
O=C(/C=C\c1ccc2c(c1)OCO2)Nc1c2c(nn1-c1ccc(Cl)cc1)CSC2,-,-,95,-,-
COc1ccc(-c2cc3ccccc3n2CC(O)CN2CCC(C)CC2)cc1 (stereo unspecified),-,-,87,-,-
CC(C)c1ccccc1-n1c(SCC(=O)N2CCN(c3ccccc3)CC2)nnc1-c1cccnc1,-,-,96,-,.
CCCCNc1ccccc1C(=O)OCC(=O)Nc1ccc(S(N)(=O)=O)cc1,-,-,78,-,-
CC1CCCN(C(=O)c2ccc(S(=O)(=O)N3CCC(c4nc5ccccc5s4)CC3)cc2)C1 (stereo unspecified),-,-,-,-,.
CCC(=O)Nc1cc(OC)c(NC(=O)c2ccccc2)cc1OC,-,-,77,-,-
CCOc1ccc(NS(=O)(=O)c2ccc(C(=O)N3CCCCCC3)cc2)cc1,.,-,.,-,.
O=C1OC(Oc2ccccc2)(c2ccccc2)c2ccccc21 (stereo unspecified),-,-,98.5,-,.
CN1CCN(Cc2cccc(Oc3ccccc3)c2)CC1,-,-,100,-,-
CCN1CC(CN(C)Cc2nc(-c3ccc(C(F)(F)F)cc3)oc2C)CC1=O (stereo unspecified),-,59.0,55.7,-,-
CCOc1ccc2c(c1)C(C)=CC(C)(C)N2S(=O)(=O)c1ccc(NC(C)=O)cc1,.,55.2,.,-,-
Cc1cccc(NC(=O)CSc2nnc(-c3cc(C)[nH]n3)n2N)c1,.,-,.,-,-
SMILES,DTT redox prof,T cruzi inh,L major viab,MPTP block,Hep lipid drop
Cc1cccn2c(CNCC3(c4ccccc4)CCCC3)c(C(=O)N3CCOCC3)nc12,-,-,-,-,-
O=C(O)c1cccc(S(=O)(=O)N2CCN(C(c3ccccc3)c3ccccc3)CC2)c1,-,-,-,-,-
COc1ccc(N=Cc2ccccc2O)cc1,.,.,.,-,.
CC1CCCCN1C(=O)C(Cc1ccccc1)N1C(=O)C2CCCCC2C1=O (stereo unspecified),-,-,62,-,-
CCOc1ccccc1-n1c(SCC(=O)Nc2nccs2)nnc1-c1ccoc1C,-,-,73.0,-,.
CC(=O)C1=C(C)NC(SCC(=O)c2ccccc2)=C(C#N)C1c1ccco1 (stereo unspecified),-,-,-,.,.
Cc1c(NC(=O)Nc2ccc(F)cc2F)c(=O)n(-c2ccccc2)n1C,.,-,.,-,-
Cc1cccc(NC(=O)CN2C(=O)N/C(=C\c3cccn3-c3cccc(C(=O)O)c3)C2=O)c1,-,-,-,-,-
O=C(Cn1nc([N+](=O)[O-])nc1Br)NC(c1ccccc1)c1ccccc1,-,-,79,-,-
CCCCNc1nccnc1-c1cccc(C=O)c1,.,.,.,-,.
Cc1cccc(NC(=O)C2(c3ccccc3)CC2(Cl)Cl)c1 (stereo unspecified),-,-,-,-,.
COc1ccc(N2CCN(c3ncnc4scc(-c5ccc(C)cc5)c34)CC2)cc1,.,57.8,.,-,-
O=C(O)C(Cc1ccc(O)cc1)N1C(=O)C2CCCCC2C1=O (stereo unspecified),.,-,.,-,-
Cc1cc(OCCCn2cnc3ccccc3c2=O)ccc1[N+](=O)[O-],-,-,59,-,-
Cc1ccc(C2NC(c3ccc(C)cc3)C(C)C(=O)C2C)cc1 (stereo unspecified),.,-,.,-,-
COC(=O)[C@H]1[C@H]2C[C@@H]3c4[nH]c5cc(OC)ccc5c4CCN3C[C@H]2C[C@@H](OC(=O)c2ccc(N)cc2)[C@@H]1OC,.,58,.,-,-
CCN(CC)CCCNC(=O)C1CCN(C(=O)c2oc3cc4sc(N(C)C)nc4cc3c2C)CC1,.,-,.,-,-
Cn1c(Cc2ccccc2)nnc1SCC(=O)N1CCN(c2ccccc2)CC1,-,-,-,-,-
O=C(CN1CCOCC1)Nc1cccc(S(=O)(=O)N2CCCCCC2)c1,-,-,-,-,-
O=C(Nc1cc(S(=O)(=O)N2CCCCC2)ccc1Cl)c1ccncc1,.,.,.,-,.
CCOC(=O)C1CCN(C(=O)/C=C/c2ccc3c(c2)OCO3)CC1,.,-,.,-,-
Cc1sc2ncnc(Sc3nnnn3-c3ccccc3)c2c1C,-,-,89,-,.
Cc1ccc2nc(SCC(=O)N/N=C/c3ccco3)cc(C)c2c1,-,-,-,-,-
COc1ccc(Br)cc1C(=O)Nc1ccccc1N1CCN(C(=O)c2ccccc2)CC1,-,59,55,-,.
CCOc1ccccc1-n1c(SCC(=O)N2CCCc3ccccc32)nnc1-c1cccnc1,-,-,53,-,-
COc1ccccc1CCc1nnc(CCC(=O)NC(C)Cc2cccs2)o1 (stereo unspecified),-,-,-,-,-
